Experimental data published in ChEMBL document CHEMBL2417376, “N-Heteroarylmethyl-5-hydroxy-1,2,5,6-tetrahydropyridine-3-carboxylic acid a novel scaffold for the design of uncompetitive α-glucosidase inhibitors” (Bioorg Med Chem, 2013).
Activity calls are given as the source filed them. The rule behind the calls is not given here.

How the values were obtained:
[1] = system: Saccharomyces cerevisiae; assay: Inhibition of Saccharomyces cerevisiae alpha-glucosidase using pNPG as substrate assessed as residual activity at 100 uM preincubated for 20 mins followed by substrate addition measured after 45 mins relative to control
Procedure, shortened: (§1)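 α-Glucosidase (0.175 U/ml) in water with compound (1 µL DMSO dilution) pre-incubated 20 min at 37 °C. Then added PBS (140 mM, pH 7.2), reduced glutathione (9 mM) and pNPG (0.9 mM). Incubated 45 min at 37 °C, read at 400 nm. % inhibition = (AC−AS)/AC×100 vs DMSO-only control. Triplicates with blanks.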

[2] = system: beta-glucuronidase (Bos taurus); assay: Inhibition of bovine liver beta-glucuronidase using phenolphthalein beta-glucuronide as substrate assessed as residual activity measured liberation of phenolphthalein at 100 uM relative to control
[3] = target: Hyaluronidase (Bos taurus) (UniProt Q8SQG8+Q5E985); assay: Inhibition of bovine testes hyaluronidase using hyaluronic acid as substrate assessed as residual activity at 100 uM by nephelometric method relative to control; type: protein assay
Procedure, shortened: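 Hyaluronidase assayed nephelometrically per supplier-recommended protocol. Compounds added from DMSO stock (100 mM), DMSO ≤1% of total volume; activity expressed as percent of activity with DMSO alone.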

[4] = system: Saccharomyces cerevisiae; assay: Uncompetitive inhibition of Saccharomyces cerevisiae alpha-glucosidase using pNPG as substrate assessed as ratio of Kik to Kiv at 1.6 uM
[5] = system: Saccharomyces cerevisiae; assay: Uncompetitive inhibition of Saccharomyces cerevisiae alpha-glucosidase using maltose as substrate assessed as ratio of Kik to Kiv at 2.4 uM
Procedure, shortened: (§2)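 Maltose as substrate in the α-glucosidase protocol (20 min preincubation with inhibitor at 37 °C, then substrate incubation at 37 °C). Reaction stopped at 95 °C for 3 min, and released glucose measured with an HK/G6P-DH glucose kit. Vmax and Km by Lineweaver-Burk; Kik/Kiv ratio per Yang et al.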

[6] = system: Saccharomyces cerevisiae; assay: Uncompetitive inhibition of Saccharomyces cerevisiae alpha-glucosidase using pNPG as substrate assessed as ratio of Kik to Kiv at 8 uM
[7] = system: Saccharomyces cerevisiae; assay: Uncompetitive inhibition of Saccharomyces cerevisiae alpha-glucosidase using pNPG as substrate at 0.17 to 100 uM by Dixon plot analysis
[8] = Uncompetitive inhibition of Saccharomyces cerevisiae alpha-glucosidase using maltose as substrate by Cornish-Bowden plot analysis
[9] = system: Saccharomyces cerevisiae; assay: Uncompetitive inhibition of Saccharomyces cerevisiae alpha-glucosidase using pNPG as substrate at 0.17 to 100 uM by Lineweaver-Burk plot analysis
[10] = system: Saccharomyces cerevisiae; assay: Uncompetitive inhibition of Saccharomyces cerevisiae alpha-glucosidase using pNPG as substrate assessed as ratio of Kik to Kiv at 1.2 uM
[11] = system: Saccharomyces cerevisiae; assay: Uncompetitive inhibition of Saccharomyces cerevisiae alpha-glucosidase using pNPG as substrate assessed as ratio of Kik to Kiv at 2.4 uM
[12] = system: Saccharomyces cerevisiae; assay: Uncompetitive inhibition of Saccharomyces cerevisiae alpha-glucosidase using maltose as substrate assessed as ratio of Kik to Kiv at 8 uM; procedure, shortened: as §2
[13] = system: Saccharomyces cerevisiae; assay: Uncompetitive inhibition of Saccharomyces cerevisiae alpha-glucosidase using maltose as substrate at 0.17 to 100 uM by Dixon plot analysis
[14] = Uncompetitive inhibition of Saccharomyces cerevisiae alpha-glucosidase using pNPG as substrate by Cornish-Bowden plot analysis
[15] = system: Saccharomyces cerevisiae; assay: Uncompetitive inhibition of Saccharomyces cerevisiae alpha-glucosidase using maltose as substrate assessed as ratio of Kik to Kiv at 2 uM; procedure, shortened: as §2
[16] = system: Saccharomyces cerevisiae; assay: Uncompetitive inhibition of Saccharomyces cerevisiae alpha-glucosidase using pNPG as substrate assessed as ratio of Kik to Kiv at 2 uM
[17] = system: Saccharomyces cerevisiae; assay: Uncompetitive inhibition of Saccharomyces cerevisiae alpha-glucosidase using maltose as substrate assessed as ratio of Kik to Kiv at 1.6 uM; procedure, shortened: as §2
[18] = system: Saccharomyces cerevisiae; assay: Uncompetitive inhibition of Saccharomyces cerevisiae alpha-glucosidase using maltose as substrate assessed as ratio of Kik to Kiv at 1.2 uM; procedure, shortened: as §2
[19] = Inhibition of Saccharomyces cerevisiae alpha-glucosidase using pNPG as substrate at 100 uM preincubated for 20 mins followed by substrate addition measured after 45 mins; procedure, shortened: as §1
[20] = system: Saccharomyces cerevisiae; assay: Uncompetitive inhibition of Saccharomyces cerevisiae alpha-glucosidase using pNPG as substrate assessed as ratio of Kik to Kiv at 4 uM
[21] = system: Saccharomyces cerevisiae; assay: Uncompetitive inhibition of Saccharomyces cerevisiae alpha-glucosidase using maltose as substrate at 0.17 to 100 uM by Lineweaver-Burk plot analysis; procedure, shortened: as §2
[22] = system: Saccharomyces cerevisiae; assay: Uncompetitive inhibition of Saccharomyces cerevisiae alpha-glucosidase using maltose as substrate assessed as ratio of Kik to Kiv at 4 uM; procedure, shortened: as §2

SMILES | Activity [1] [%] | Activity [2] [%] | Activity [3] [%] | also measured
CCOC(=O)N1C=C(C(=O)OC)CCC1 | 109 | 96 | 100 | –
O=C(O)C1=CCCN(Cc2nc3ccccc3[nH]2)C1 | 93 | 100 | 100 | –
O=C(O)C1=CCCN(Cc2ccccn2)C1 | 95 | 96 | 101 | –
O=C(O)C1=CCCN(Cc2cc(=O)[nH]c(=O)[nH]2)C1 | 97 | 100 | 102 | –
COC(=O)C1=CC(O)CN(Cc2ccccc2)C1 (configuration not stated) | 92 | 93 | 99 | –
COC(=O)C1=CC(O)CN(Cc2cccnc2)C1 (configuration not stated) | 105 | 102 | 99 | –
COC(=O)C1=CC(O)CN(Cc2ccccn2)C1 (configuration not stated) | 97 | 103 | 100 | –
O=C(O)C1=CC(O)CN(Cc2cc(=O)[nH]c(=O)[nH]2)C1 (configuration not stated) | 3 | 102 | 100 | Inhibition type (qualitative) [7]: Active; uncompetitive inhibition (Lineweaver-Burk) [9]: Active; Ki [14]: 12.5 µM; IC50 [19]: 2000 nM
COC(=O)C1=CC(O)CN(Cc2cc(=O)[nH]c(=O)[nH]2)C1 (configuration not stated) | 95 | 97 | 100 | –

The next lines start with results.

Activity [1] [%] | Activity [2] [%] | Activity [3] [%] | SMILES | also measured
95 | 97 | 101 | O=C(O)C1=CC(O)CN(Cc2ccccc2)C1 (configuration not stated) | –
99 | 95 | 99 | O=C(O)C1=CCCN(Cc2ccncc2)C1 | –
97 | 104 | 100 | O=C(O)[C@H]1CN(Cc2cccnc2)CC[C@H]1O | –
2 | 100 | 102 | O=C(O)C1=CC(O)CN(Cc2cccnc2)C1 (configuration not stated) | Ratio [4]: 1.09; Ratio [5]: 1.07; Ratio [6]: 1.72; Inhibition type (qualitative) [7]: Active; Ki [8]: 800 nM; uncompetitive inhibition (Lineweaver-Burk) [9]: Active; Ratio [10]: 1.03; Ratio [11]: 1.25; Ratio [12]: 1.47; inhibition [13]: Active; Ki [14]: 1.2 µM; Ratio [15]: 1.09; Ratio [16]: 0.998; Ratio [17]: 1.04; Ratio [18]: 1.05; IC50 [19]: 2340 nM; Ratio [20]: 1.49; inhibition [21]: Active; Ratio [22]: 1.2
100 | 95 | 103 | CCOC(=O)C1CN(Cc2ccccc2)CCC1O (mixture of isomers) | –
85 | 108 | 100 | O=C(O)[C@H]1CN(Cc2ccncc2)CC[C@H]1O | –
3 | 103 | 104 | O=C(O)C1=CC(O)CN(Cc2ccncc2)C1 (configuration not stated) | Inhibition type (qualitative) [7]: Active; uncompetitive inhibition (Lineweaver-Burk) [9]: Active; Ki [14]: 10.2 µM; IC50 [19]: 2000 nM
95 | 103 | 100 | O=C(O)[C@H]1CN(Cc2ccccn2)CC[C@H]1O | –
97 | 89 | 100 | O=C(O)C1=CCCN(Cc2ccccc2)C1 | –
2 | 103 | 101 | O=C(O)C1=CC(O)CN(Cc2ccccn2)C1 (configuration not stated) | Inhibition type (qualitative) [7]: Active; uncompetitive inhibition (Lineweaver-Burk) [9]: Active; Ki [14]: 5.3 µM; IC50 [19]: 2000 nM
82 | 102 | 100 | O=C(O)[C@H]1CN(Cc2ccccc2)CC[C@H]1O | –
94 | 105 | 99 | COC(=O)C1=CC(O)CN(Cc2ccncc2)C1 (configuration not stated) | –
102 | 102 | 99 | O=C(O)C1=CCCN(Cc2cccnc2)C1 | –
